# Source: ChEMBL document CHEMBL2331536, “Indenoindolone derivatives as topoisomerase II-inhibiting anticancer agents” (Bioorg Med Chem Lett, 2013)
# The source made the active and inactive calls. The rule behind the calls is not given here.
# Tests used:
# [1] = biological target: DNA topoisomerase 2-alpha (Homo sapiens) (UniProt P11388); experiment: Inhibition of human topoisomerase 2alpha at 100 uM incubated for 30 mins at 37 degC by agarose-gel electrophoresis based ATP-dependent kDNA decatenation assay
# How it was run: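 Commercial topoisomerase drug-screening kit, in vitro ATP-dependent assay. kDNA treated with hTopoIIα plus test agent or 100 µM etoposide, 37 °C, 30 min. Run on 1% agarose gel in TAE buffer; decatenated product quantified.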
# HEK293 = experiment: Cytotoxicity against HEK293 cells after 48 hrs by MTT assay; assay type: functional; conditions: Homo sapiens, HEK293, 48 h; read-out: LC50 (the source's name)
# How it was run: (§1)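 HEK-293 (ATCC CRL-1573) or normal monkey kidney Vero (ATCC CCL-81) cells were plated, then exposed to a range of compound concentrations for 48 h. MTT was added, and the formazan was dissolved in detergent solution and read at 570 nm. LC50 is the concentration giving 50% cell death. Data are the mean SD of three separate experiments.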
# [2] = Cytotoxicity against african green monkey Vero cells after 48 hrs by MTT assay; assay type: cell-based; conditions: chlorocebus sabaeus, read-out: LC50; how it was run: as §1
# Nucleic Acid = experiment: Induction of DNA intercalation in negatively Escherichia coli super coiled small circular plasmid DNA assessed as retradation of DNA migration at 100 uM incubated for 20 mins at 37 degC by agarose-gel electrophoresis; assay type: nucleic-acid assay
# How it was run: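 250 ng negatively supercoiled small circular plasmid DNA (from E. coli) incubated with test agent or ethidium bromide, 37 °C, 20 min. Products resolved on 1% agarose gel in TAE buffer.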
# [3] = biological target: T1, DNA topoisomerase 1 (Homo sapiens) (UniProt P11387); experiment: Inhibition of human DNA topoisomerase 1 assessed as effect on relaxation of negatively super colied DNA at 100 uM incubated for 30 mins at 37 degC by agarose-gel electrophoresis
# T1 sequence (whole entry): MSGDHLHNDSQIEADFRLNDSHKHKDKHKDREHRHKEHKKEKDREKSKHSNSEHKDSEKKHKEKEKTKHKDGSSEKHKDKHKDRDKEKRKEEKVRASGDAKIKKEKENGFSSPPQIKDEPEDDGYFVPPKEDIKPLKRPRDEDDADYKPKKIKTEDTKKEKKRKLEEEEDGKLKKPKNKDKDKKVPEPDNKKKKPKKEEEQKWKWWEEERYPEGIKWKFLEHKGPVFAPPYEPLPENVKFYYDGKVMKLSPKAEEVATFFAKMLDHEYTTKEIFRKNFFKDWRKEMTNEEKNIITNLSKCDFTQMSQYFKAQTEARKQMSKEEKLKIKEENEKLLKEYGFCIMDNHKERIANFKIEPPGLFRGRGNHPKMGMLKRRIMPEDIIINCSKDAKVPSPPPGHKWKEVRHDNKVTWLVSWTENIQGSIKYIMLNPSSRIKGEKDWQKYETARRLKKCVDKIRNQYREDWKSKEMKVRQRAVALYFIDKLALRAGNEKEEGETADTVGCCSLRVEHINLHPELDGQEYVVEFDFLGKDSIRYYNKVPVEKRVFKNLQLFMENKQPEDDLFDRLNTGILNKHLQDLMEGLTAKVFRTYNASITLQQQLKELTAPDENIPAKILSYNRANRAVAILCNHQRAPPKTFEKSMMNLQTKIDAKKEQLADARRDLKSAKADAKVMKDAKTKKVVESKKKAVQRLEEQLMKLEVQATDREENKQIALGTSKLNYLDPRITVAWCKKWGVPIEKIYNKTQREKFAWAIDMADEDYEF
# How it was run: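 Negatively supercoiled DNA treated with human topoisomerase I plus test agent or 100 µM camptothecin, 37 °C, 30 min. Relaxation judged on 1% agarose gel electrophoresis in TAE buffer.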
# DNA topoisomerase 2-alpha (Homo sapiens), sequence (P11388 whole entry): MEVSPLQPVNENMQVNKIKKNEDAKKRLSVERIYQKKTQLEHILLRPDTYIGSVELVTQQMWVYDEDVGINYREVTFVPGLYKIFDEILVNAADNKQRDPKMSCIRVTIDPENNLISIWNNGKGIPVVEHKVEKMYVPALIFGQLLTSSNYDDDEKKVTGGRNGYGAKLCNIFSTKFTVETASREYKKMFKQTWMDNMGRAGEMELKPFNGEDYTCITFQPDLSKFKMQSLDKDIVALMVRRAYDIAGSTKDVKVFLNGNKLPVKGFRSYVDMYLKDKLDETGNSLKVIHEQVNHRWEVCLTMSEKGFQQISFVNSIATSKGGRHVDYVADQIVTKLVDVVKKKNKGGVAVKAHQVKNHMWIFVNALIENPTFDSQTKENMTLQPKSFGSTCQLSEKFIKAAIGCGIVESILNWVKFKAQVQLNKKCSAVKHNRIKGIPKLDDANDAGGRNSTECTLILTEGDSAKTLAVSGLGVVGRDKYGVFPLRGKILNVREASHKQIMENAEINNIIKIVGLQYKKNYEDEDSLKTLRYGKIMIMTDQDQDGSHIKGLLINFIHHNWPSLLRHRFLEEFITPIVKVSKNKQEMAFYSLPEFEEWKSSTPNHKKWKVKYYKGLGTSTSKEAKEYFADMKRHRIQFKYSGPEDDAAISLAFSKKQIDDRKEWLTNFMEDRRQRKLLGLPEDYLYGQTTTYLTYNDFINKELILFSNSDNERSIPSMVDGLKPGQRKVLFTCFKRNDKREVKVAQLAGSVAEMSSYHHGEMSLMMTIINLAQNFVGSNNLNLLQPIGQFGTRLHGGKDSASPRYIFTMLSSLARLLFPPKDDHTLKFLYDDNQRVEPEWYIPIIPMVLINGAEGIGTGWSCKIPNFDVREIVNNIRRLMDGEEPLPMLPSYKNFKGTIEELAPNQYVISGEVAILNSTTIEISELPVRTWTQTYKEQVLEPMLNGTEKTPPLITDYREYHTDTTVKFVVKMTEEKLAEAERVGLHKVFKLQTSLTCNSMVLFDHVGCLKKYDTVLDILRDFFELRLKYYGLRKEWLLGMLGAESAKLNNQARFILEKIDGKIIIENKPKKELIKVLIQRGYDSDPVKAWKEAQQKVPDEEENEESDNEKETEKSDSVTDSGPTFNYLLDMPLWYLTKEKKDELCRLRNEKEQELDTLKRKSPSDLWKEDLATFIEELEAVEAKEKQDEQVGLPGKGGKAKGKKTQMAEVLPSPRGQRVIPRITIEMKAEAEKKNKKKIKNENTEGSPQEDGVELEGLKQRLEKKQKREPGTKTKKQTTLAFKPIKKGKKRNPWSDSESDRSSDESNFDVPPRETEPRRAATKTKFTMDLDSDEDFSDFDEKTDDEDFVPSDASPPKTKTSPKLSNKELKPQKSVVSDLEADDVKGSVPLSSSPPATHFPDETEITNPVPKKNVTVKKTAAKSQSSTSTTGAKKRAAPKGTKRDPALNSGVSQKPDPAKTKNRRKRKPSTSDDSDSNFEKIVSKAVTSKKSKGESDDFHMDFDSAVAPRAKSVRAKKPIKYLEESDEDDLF
Structure (SMILES),inhibition [1],CC50 (HEK293) [µM],CC50 at 48 h [2] [µM],Activity (Nucleic Acid),inhibition [3]
Cn1c2c(c3ccccc31)/C(=N/Nc1ccccc1)c1ccccc1-2,Active,,,,
c1ccc(N/N=C2\c3ccccc3-c3[nH]c4ccccc4c32)cc1,Active,,,,
O=c1[nH]cc(F)c(=O)[nH]1 [FLUOROURACIL],,25,,,
NC(=S)N/N=C1\c2ccccc2-c2[nH]c3ccccc3c21,Active,7,50,inactive,inactive
CC[n+]1c(-c2ccccc2)c2cc(N)ccc2c2ccc(N)cc21,,,,Active,
c1ccc(Cn2c3c(c4ccccc42)/C(=N/Nc2ccccc2)c2ccccc2-3)cc1,Active,,,,
COc1ccc(N/N=C2\c3ccccc3-c3c2c2ccccc2n3Cc2ccccc2)cc1,Active,,,,
O/N=C1\c2ccccc2-c2c1c1ccccc1n2Cc1ccccc1,Active,,,,
CN1c2ccccc2C2=C(O)c3ccccc3C21 (centres undefined),Active,,,,
Cc1ccc(N/N=C2\c3ccccc3-c3c2c2ccccc2n3C)cc1,Active,,,,
COc1cc2c(c(OC)c1OC)-c1c(c3ccccc3n1C)C2O (centres undefined),Active,8,40,inactive,inactive
Cn1c2c(c3ccccc31)/C(=N/NC(=O)Nc1ccccc1)c1ccccc1-2,Active,,,,
O=C(N/N=C1\c2ccccc2-c2c1c1ccccc1n2Cc1ccccc1)Nc1ccccc1,Active,,,,
COc1ccc(N/N=C2/c3cc(OC)c(OC)cc3-c3c2c2ccccc2n3C)cc1,Active,,,,
COc1ccc(N/N=C2\c3ccccc3-c3c2c2ccccc2n3C)cc1,Active,,,,
COc1ccc2c(c1)c1c(n2C)-c2ccccc2/C1=N\Nc1ccccc1,Active,,,,
O/N=C1\c2ccccc2-c2[nH]c3ccccc3c21,Active,6,60,inactive,inactive
COc1ccc(N/N=C2/c3cc(OC)c(OC)c(OC)c3-c3c2c2ccccc2n3C)cc1,Active,,,,
COc1ccc2c(c1)C(O)c1c-2n(C)c2ccccc12 (centres undefined),Active,4,30,inactive,inactive
COc1ccc2c(c1)/C(=N\O)c1c-2n(C)c2ccccc12,Active,5,60,inactive,inactive
COc1cc([C@@H]2c3cc4c(cc3[C@@H](O[C@@H]3O[C@@H]5CO[C@@H](C)O[C@H]5[C@H](O)[C@H]3O)[C@H]3COC(=O)[C@H]23)OCO4)cc(OC)c1O [ETOPOSIDE],,17,29,inactive,
COc1ccc2c(c1)/C(=N\Nc1ccccc1)c1c-2n(C)c2ccccc12,Active,,,,
